# Measurements published in ChEMBL document CHEMBL3784971, “Synthesis, characterization, antimicrobial and biofilm inhibitory studies of new esterquats” (Bioorg Med Chem Lett, 2016).
# Tests used:
# Staphylococcus aureus [1] = assay: Antimicrobial activity against Staphylococcus aureus MTCC 96 assessed as growth inhibition after 24 hrs by agar well diffusion method; assay type: functional; details: MTCC 96, 24 h
# Bacillus subtilis [2] = assay: Antimicrobial activity against Bacillus subtilis MTCC 121 assessed as growth inhibition after 24 hrs by agar well diffusion method; assay type: functional; details: MTCC 121, 24 h
# Staphylococcus aureus [3] = assay: Antimicrobial activity against Staphylococcus aureus MLS16 MTCC 2940 assessed as growth inhibition after 24 hrs by agar well diffusion method; assay type: functional; details: MLS16 MTCC 2940, 24 h
# Micrococcus luteus [4] = assay: Antimicrobial activity against Micrococcus luteus MTCC 2470 assessed as growth inhibition after 24 hrs by agar well diffusion method; assay type: functional; details: MTCC 2470, 24 h
# Raoultella planticola [5] = assay: Antimicrobial activity against Klebsiella planticola MTCC 530 assessed as growth inhibition after 24 hrs by agar well diffusion method; assay type: functional; details: MTCC 530, 24 h
# Escherichia coli [6] = assay: Antimicrobial activity against Escherichia coli MTCC 739 assessed as growth inhibition after 24 hrs by agar well diffusion method; assay type: functional; details: MTCC 739, 24 h
# Pseudomonas aeruginosa = assay: Antimicrobial activity against Pseudomonas aeruginosa MTCC 2453 assessed as growth inhibition after 24 hrs by agar well diffusion method; assay type: functional; details: MTCC 2453, 24 h
# Candida albicans = assay: Antimicrobial activity against Candida albicans MTCC 3017 assessed as growth inhibition after 24 hrs by agar well diffusion method; assay type: functional; details: MTCC 3017, 24 h
# Staphylococcus aureus [7] = assay: Bactericidal activity against Staphylococcus aureus MTCC 96 after 24 hrs by serial dilution method; assay type: functional; details: MTCC 96, 24 h
# Bacillus subtilis [8] = assay: Bactericidal activity against Bacillus subtilis MTCC 121 after 24 hrs by serial dilution method; assay type: functional; details: MTCC 121, 24 h
# Staphylococcus aureus [9] = assay: Bactericidal activity against Staphylococcus aureus MLS16 MTCC 2940 after 24 hrs by serial dilution method; assay type: functional; details: MLS16 MTCC 2940, 24 h
# Micrococcus luteus [10] = assay: Bactericidal activity against Micrococcus luteus MTCC 2470 after 24 hrs by serial dilution method; assay type: functional; details: MTCC 2470, 24 h
# Raoultella planticola [11] = assay: Bactericidal activity against Klebsiella planticola MTCC 530 after 24 hrs by serial dilution method; assay type: functional; details: MTCC 530, 24 h
# Escherichia coli [12] = assay: Bactericidal activity against Escherichia coli MTCC 739 after 24 hrs by serial dilution method; assay type: functional; details: MTCC 739, 24 h
# Staphylococcus aureus [13] = assay: Antibiofilm activity against Staphylococcus aureus MTCC 96 after 24 hrs by crystal violet staining based assay; assay type: functional, organism-based; details: MTCC 96, 24 h
# Summary of the method: (§1)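 Biofilm inhibition tested for amine esters and esterquats. IC50 values (µg/mL) are the mean of three determinations, with ciprofloxacin as reference.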
# Staphylococcus aureus [14] = assay: Antibiofilm activity against Staphylococcus aureus MLS16 MTCC 2940 after 24 hrs by crystal violet staining based assay; assay type: functional, organism-based; details: MLS16 MTCC 2940, 24 h; summary of the method: as §1
# Micrococcus luteus [15] = assay: Antibiofilm activity against Micrococcus luteus MTCC 2470 after 24 hrs by crystal violet staining based assay; assay type: functional, organism-based; details: MTCC 2470, 24 h; summary of the method: as §1
MIC (Staphylococcus aureus [1]) [µg/mL],MIC (Bacillus subtilis [2]) [µg/mL],MIC (Staphylococcus aureus [3]) [µg/mL],MIC (Micrococcus luteus [4]) [µg/mL],MIC (Escherichia coli [6]) [µg/mL],MIC (Pseudomonas aeruginosa) [µg/mL],MIC (Candida albicans) [µg/mL],IC50 (Staphylococcus aureus [13]) [µg/mL],IC50 (Staphylococcus aureus [14]) [µg/mL],IC50 (Micrococcus luteus [15]) [µg/mL],Compound,MIC (Raoultella planticola [5]) [µg/mL],MBC (Staphylococcus aureus [7]) [µg/mL],MBC (Bacillus subtilis [8]) [µg/mL],MBC (Staphylococcus aureus [9]) [µg/mL],MBC (Micrococcus luteus [10]) [µg/mL],MBC (Raoultella planticola [11]) [µg/mL],MBC (Escherichia coli [12]) [µg/mL]
31.2,62.5,31.2,15.6,> 125,> 125,> 125,21.3,20.8,19.9,COC(=O)CCCCCCCCCCN(C1CCCCC1)C1CCCCC1,> 125,62.5,> 125,> 125,31.2,> 125,> 125
> 125,> 125,> 125,> 125,> 125,> 125,> 125,–,–,–,CCCCCCCCCCCCNCCCCCCCCCCC(=O)OC,> 125,> 125,> 125,> 125,> 125,> 125,> 125
31.2,62.5,62.5,31.2,> 125,> 125,> 125,20.1,–,18.6,CCCCCCN(CCCCCCCCCCC(=O)OC)CCCCCCCCCCC(=O)OC,> 125,62.5,> 125,> 125,62.5,> 125,> 125
